According to ChEMBL document CHEMBL4689842, “EUbOPEN Chemogenomics Library wave 1” (2021):

Key:
Format in all cases: toxicity, cell-based
U2OS = assay: Incucyte cell viability with U2OS; settings: human, 10 µM, compound concentration 10 uM; note: filed as whole numbers so only -1 and 0 and 1 occur
Fibroblast [1] = assay: Multiplex assay against human fibroblast
How it was run: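 Phenotypes for tubulin, mitochondrial mass and membrane permeability are expressed as per cents of healthy-nucleus cells. Cells were stained live at seeding with Hoechst33342, BioTracker Green Microtubule Cytoskeleton Dye, MitoTracker Red and Annexin V Alexa Fluor 680, then imaged after compound addition on a CQ1 microscope at 37°C and 5% CO2. Machine-learning gating in CellPathfinder separated Hoechst high-intensity objects from normal cells, divided normal cells by nuclear state (healthy, pyknosed, fragmented) and divided pyknosed cells into mitotic or apoptotic.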

Fibroblast [2] = assay: Incucyte cell viability with human fibroblast; settings: 10 µM, compound concentration 10 uM; note: filed as whole numbers so only -1 and 0 and 1 occur
HEK-293T = assay: Incucyte cell viability with HEK293T; settings: human, 10 µM, compound concentration 10 uM; note: filed as whole numbers so only -1 and 0 and 1 occur
[3] = 6 h, replicate number 1, timepoint 6 hours
[4] = 12 h, replicate number 1, timepoint 12 hours
[5] = 18 h, replicate number 1, timepoint 18 hours
[6] = 24 h, replicate number 1, timepoint 24 hours
[7] = 12 h, 1 µM, compound concentration 1 uM, replicate 1
[8] = 12 h, 1 µM, compound concentration 1 uM, replicate 2
[9] = 12 h, 10 µM, compound concentration 10 uM, replicate 1
[10] = 12 h, 10 µM, compound concentration 10 uM, replicate 2
[11] = 24 h, 1 µM, compound concentration 1 uM, replicate 1
[12] = 24 h, 1 µM, compound concentration 1 uM, replicate 2
[13] = 24 h, 10 µM, compound concentration 10 uM, replicate 1
[14] = 24 h, 10 µM, compound concentration 10 uM, replicate 2

SMILES: Cl.Cn1c2c(c3ccc(Cl)c(Cl)c31)C(C#N)C1(CCNCC1)NC2=O (stereo unspecified)
- Growth Rate (U2OS; 0 h, replicate number 1, timepoint 0 hours): 0
- Growth Rate (U2OS; [3]): 0
- Growth Rate (U2OS; [4]): 0
- Growth Rate (U2OS; [5]): 0
- Growth Rate (U2OS; [6]): 0
- Population Apoptotic (%) (Fibroblast [1]; [7]): 75%
- Population Fragmented Nuclei (%) (Fibroblast [1]; [7]): 35%
- Population Healthy Nuclei (%) (Fibroblast [1]; [7]): 51%
- Population Hoechst High Intensity Objects (%) (Fibroblast [1]; [7]): 11%
- Population Membrane Permeable-Phenotype (%) (Fibroblast [1]; [7]): 8%
- Population Mitochondria Different-Phenotype (%) (Fibroblast [1]; [7]): 2%
- Population Mitotic Cells (%) (Fibroblast [1]; [7]): 25%
- Population Normal (%) (Fibroblast [1]; [7]): 88%
- Population Pyknosed Nuclei (%) (Fibroblast [1]; [7]): 13%
- Population Tubulin-Different-Phenotype (%) (Fibroblast [1]; [7]): 6%
- Total Cell Count (Fibroblast [1]; [7]): 332
- Population Apoptotic (%) (Fibroblast [1]; [8]): 50%
- Population Fragmented Nuclei (%) (Fibroblast [1]; [8]): 59%
- Population Healthy Nuclei (%) (Fibroblast [1]; [8]): 33%
- Population Hoechst High Intensity Objects (%) (Fibroblast [1]; [8]): 32%
- Population Membrane Permeable-Phenotype (%) (Fibroblast [1]; [8]): 9%
- Population Mitochondria Different-Phenotype (%) (Fibroblast [1]; [8]): 9%
- Population Mitotic Cells (%) (Fibroblast [1]; [8]): 50%
- Population Normal (%) (Fibroblast [1]; [8]): 67%
- Population Pyknosed Nuclei (%) (Fibroblast [1]; [8]): 6%
- Population Tubulin-Different-Phenotype (%) (Fibroblast [1]; [8]): 9%
- Total Cell Count (Fibroblast [1]; [8]): 92
- Population Apoptotic (%) (Fibroblast [1]; [9]): 64%
- Population Fragmented Nuclei (%) (Fibroblast [1]; [9]): 44%
- Population Healthy Nuclei (%) (Fibroblast [1]; [9]): 40%
- Population Hoechst High Intensity Objects (%) (Fibroblast [1]; [9]): 19%
- Population Membrane Permeable-Phenotype (%) (Fibroblast [1]; [9]): 8%
- Population Mitochondria Different-Phenotype (%) (Fibroblast [1]; [9]): 6%
- Population Mitotic Cells (%) (Fibroblast [1]; [9]): 35%
- Population Normal (%) (Fibroblast [1]; [9]): 80%
- Population Pyknosed Nuclei (%) (Fibroblast [1]; [9]): 14%
- Population Tubulin-Different-Phenotype (%) (Fibroblast [1]; [9]): 37%
- Total Cell Count (Fibroblast [1]; [9]): 482
- Population Apoptotic (%) (Fibroblast [1]; [10]): 40%
- Population Fragmented Nuclei (%) (Fibroblast [1]; [10]): 48%
- Population Healthy Nuclei (%) (Fibroblast [1]; [10]): 39%
- Population Hoechst High Intensity Objects (%) (Fibroblast [1]; [10]): 23%
- Population Membrane Permeable-Phenotype (%) (Fibroblast [1]; [10]): 5%
- Population Mitochondria Different-Phenotype (%) (Fibroblast [1]; [10]): 2%
- Population Mitotic Cells (%) (Fibroblast [1]; [10]): 60%
- Population Normal (%) (Fibroblast [1]; [10]): 76%
- Population Pyknosed Nuclei (%) (Fibroblast [1]; [10]): 11%
- Population Tubulin-Different-Phenotype (%) (Fibroblast [1]; [10]): 73%
- Total Cell Count (Fibroblast [1]; [10]): 112
- Population Apoptotic (%) (Fibroblast [1]; [11]): 67%
- Population Fragmented Nuclei (%) (Fibroblast [1]; [11]): 38%
- Population Healthy Nuclei (%) (Fibroblast [1]; [11]): 50%
- Population Hoechst High Intensity Objects (%) (Fibroblast [1]; [11]): 15%
- Population Membrane Permeable-Phenotype (%) (Fibroblast [1]; [11]): 4%
- Population Mitochondria Different-Phenotype (%) (Fibroblast [1]; [11]): 3%
- Population Mitotic Cells (%) (Fibroblast [1]; [11]): 32%
- Population Normal (%) (Fibroblast [1]; [11]): 84%
- Population Pyknosed Nuclei (%) (Fibroblast [1]; [11]): 10%
- Population Tubulin-Different-Phenotype (%) (Fibroblast [1]; [11]): 4%
- Total Cell Count (Fibroblast [1]; [11]): 379
- Population Apoptotic (%) (Fibroblast [1]; [12]): 0%
- Population Fragmented Nuclei (%) (Fibroblast [1]; [12]): 67%
- Population Healthy Nuclei (%) (Fibroblast [1]; [12]): 31%
- Population Hoechst High Intensity Objects (%) (Fibroblast [1]; [12]): 29%
- Population Membrane Permeable-Phenotype (%) (Fibroblast [1]; [12]): 9%
- Population Mitochondria Different-Phenotype (%) (Fibroblast [1]; [12]): 0%
- Population Mitotic Cells (%) (Fibroblast [1]; [12]): 100%
- Population Normal (%) (Fibroblast [1]; [12]): 70%
- Population Pyknosed Nuclei (%) (Fibroblast [1]; [12]): 1%
- Population Tubulin-Different-Phenotype (%) (Fibroblast [1]; [12]): 19%
- Total Cell Count (Fibroblast [1]; [12]): 95
- Population Apoptotic (%) (Fibroblast [1]; [13]): 61%
- Population Fragmented Nuclei (%) (Fibroblast [1]; [13]): 28%
- Population Healthy Nuclei (%) (Fibroblast [1]; [13]): 55%
- Population Hoechst High Intensity Objects (%) (Fibroblast [1]; [13]): 37%
- Population Membrane Permeable-Phenotype (%) (Fibroblast [1]; [13]): 6%
- Population Mitochondria Different-Phenotype (%) (Fibroblast [1]; [13]): 10%
- Population Mitotic Cells (%) (Fibroblast [1]; [13]): 38%
- Population Normal (%) (Fibroblast [1]; [13]): 62%
- Population Pyknosed Nuclei (%) (Fibroblast [1]; [13]): 15%
- Population Tubulin-Different-Phenotype (%) (Fibroblast [1]; [13]): 38%
- Total Cell Count (Fibroblast [1]; [13]): 492
- Population Apoptotic (%) (Fibroblast [1]; [14]): 87%
- Population Fragmented Nuclei (%) (Fibroblast [1]; [14]): 42%
- Population Healthy Nuclei (%) (Fibroblast [1]; [14]): 42%
- Population Hoechst High Intensity Objects (%) (Fibroblast [1]; [14]): 43%
- Population Membrane Permeable-Phenotype (%) (Fibroblast [1]; [14]): 9%
- Population Mitochondria Different-Phenotype (%) (Fibroblast [1]; [14]): 14%
- Population Mitotic Cells (%) (Fibroblast [1]; [14]): 12%
- Population Normal (%) (Fibroblast [1]; [14]): 56%
- Population Pyknosed Nuclei (%) (Fibroblast [1]; [14]): 16%
- Population Tubulin-Different-Phenotype (%) (Fibroblast [1]; [14]): 42%
- Total Cell Count (Fibroblast [1]; [14]): 89
- Growth Rate (Fibroblast [2]; [3]): 0
- Growth Rate (Fibroblast [2]; [4]): 0
- Growth Rate (Fibroblast [2]; [5]): 0
- Growth Rate (Fibroblast [2]; [6]): 0
- Growth Rate (HEK-293T; [3]): 0
- Growth Rate (HEK-293T; [4]): 0
- Growth Rate (HEK-293T; [5]): 0
- Growth Rate (HEK-293T; [6]): 0
